Results as given in ChEMBL document CHEMBL5303300, “EUbOPEN Chemogenomics Library - Multiplex” (2023).
Where “and” joins values, the source holds several entries; their conditions need not be identical. Equal entries are not always repeated.

How the values were obtained:
Assay type in all cases: toxicity, cell-based
U2OS = experiment: Multiplex assay against U2OS; details: human, number of replicates 2
How it was run: (§1)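 Cells stained live at seeding with Hoechst33342, BioTracker Green Microtubule Cytoskeleton Dye, MitoTracker Red and Annexin V Alexa Fluor 680 were imaged on a CQ1 microscope at 37°C and 5% CO2 after compound addition. Their classification by CellPathfinder machine-learning gating ran from Hoechst high-intensity objects versus normal cells, to healthy, pyknosed or fragmented nuclei among normal cells, to mitotic or apoptotic among pyknosed cells. Tubulin, mitochondrial-mass and membrane-permeability phenotypes are per cents of healthy-nucleus cells.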

HEK-293T = experiment: Multiplex assay against HEK293T; details: human, number of replicates 2; how it was run: as §1
Fibroblast = experiment: Multiplex assay against human fibroblast; details: number of replicates 2; how it was run: as §1
[1] = 12 h, 1 µM, compound concentration 1 uM
[2] = 12 h, 10 µM, compound concentration 10 uM
[3] = 24 h, 1 µM, compound concentration 1 uM
[4] = 24 h, 10 µM, compound concentration 10 uM
[5] = 48 h, 1 µM, compound concentration 1 uM
[6] = 48 h, 10 µM, compound concentration 10 uM

With CS(=O)(=O)c1ccc(C(=O)Nc2cc(F)c(F)c(COc3cc(F)c(Br)cc3CN3CC[C@H](O)C3)c2)c(Cl)c1.O=CO the “Population Apoptotic (%)” value (U2OS; [1]) was 71% and 68%, the “Population Hoechst High Intensity Objects (%)” value (U2OS; [1]) was 0% and the “Population Normal (%)” value (U2OS; [1]) was 100%. For the same compound, the “Population Apoptotic (%)” value (U2OS; [2]) was 51% and 52%, the “Population Healthy Nuclei (%)” value (U2OS; [2]) was 28% and the “Population Hoechst High Intensity Objects (%)” value (U2OS; [2]) was 0%. The “Population Normal (%)” value (U2OS; [2]) was 99% and 100%, the “Population Apoptotic (%)” value (U2OS; [3]) was 60% and 78% and the “Population Hoechst High Intensity Objects (%)” value (U2OS; [3]) was 0%. The “Population Normal (%)” value (U2OS; [3]) was 100%, the “Population Apoptotic (%)” value (U2OS; [4]) was 88% and 86% and the “Population Hoechst High Intensity Objects (%)” value (U2OS; [4]) was 0%. The “Population Normal (%)” value (U2OS; [4]) was 100% and 99%, the “Population Apoptotic (%)” value (U2OS; [5]) was 60% and 89% and the “Population Healthy Nuclei (%)” value (U2OS; [5]) was 85%. For the same compound, the “Population Hoechst High Intensity Objects (%)” value (U2OS; [5]) was 1% and 0%, the “Population Normal (%)” value (U2OS; [5]) was 98% and 100% and the “Population Apoptotic (%)” value (U2OS; [6]) was 98% and 90%. The “Population Healthy Nuclei (%)” value (U2OS; [6]) was 14% and 6%, the “Population Hoechst High Intensity Objects (%)” value (U2OS; [6]) was 1% and 3% and the “Population Normal (%)” value (U2OS; [6]) was 98% and 96%. For the same compound, the “Population Apoptotic (%)” value (HEK-293T; [1]) was 60% and 64%, the “Population Mitotic Cells (%)” value (HEK-293T; [1]) was 39% and 35% and the “Population Normal (%)” value (HEK-293T; [1]) was 90%. For the same compound, the “Total Cell Count” value (HEK-293T; [1]) was 610 and 577, the “Population Apoptotic (%)” value (HEK-293T; [2]) was 90% and 72% and the “Population Mitotic Cells (%)” value (HEK-293T; [2]) was 9% and 27%. The “Population Normal (%)” value (HEK-293T; [2]) was 91% and 89%, the “Total Cell Count” value (HEK-293T; [2]) was 406 and 397 and the “Population Apoptotic (%)” value (HEK-293T; [3]) was 59% and 58%. The “Population Mitotic Cells (%)” value (HEK-293T; [3]) was 40% and 41%, the “Population Normal (%)” value (HEK-293T; [3]) was 91% and 92% and the “Total Cell Count” value (HEK-293T; [3]) was 921 and 854. The “Population Apoptotic (%)” value (HEK-293T; [4]) was 91% and 78%, the “Population Mitotic Cells (%)” value (HEK-293T; [4]) was 8% and the “Population Normal (%)” value (HEK-293T; [4]) was 85% and 83%. The “Total Cell Count” value (HEK-293T; [4]) was 392 and 412, the “Population Apoptotic (%)” value (HEK-293T; [5]) was 23% and 44% and the “Population Mitotic Cells (%)” value (HEK-293T; [5]) was 76% and 55%. For the same compound, the “Population Normal (%)” value (HEK-293T; [5]) was 90% and 89%, the “Total Cell Count” value (HEK-293T; [5]) was 2126 and 1643 and the “Population Apoptotic (%)” value (HEK-293T; [6]) was 90% and 83%. The “Population Mitotic Cells (%)” value (HEK-293T; [6]) was 10% and 16%, the “Population Normal (%)” value (HEK-293T; [6]) was 80% and 81% and the “Total Cell Count” value (HEK-293T; [6]) was 434 and 464. For the same compound, the “Population Apoptotic (%)” value (Fibroblast; [1]) was 25% and 38%, the “Population Healthy Nuclei (%)” value (Fibroblast; [1]) was 55% and the “Population Hoechst High Intensity Objects (%)” value (Fibroblast; [1]) was 0%. For the same compound, the “Population Mitotic Cells (%)” value (Fibroblast; [1]) was 75% and 61%, the “Population Normal (%)” value (Fibroblast; [1]) was 100% and the “Total Cell Count” value (Fibroblast; [1]) was 220 and 267. The “Population Apoptotic (%)” value (Fibroblast; [2]) was 80% and 55%, the “Population Healthy Nuclei (%)” value (Fibroblast; [2]) was 29% and the “Population Hoechst High Intensity Objects (%)” value (Fibroblast; [2]) was 0%. The “Population Mitotic Cells (%)” value (Fibroblast; [2]) was 20% and 44%, the “Population Normal (%)” value (Fibroblast; [2]) was 100% and 99% and the “Total Cell Count” value (Fibroblast; [2]) was 162 and 357. For the same compound, the “Population Apoptotic (%)” value (Fibroblast; [3]) was 54% and 55%, the “Population Healthy Nuclei (%)” value (Fibroblast; [3]) was 64% and 54% and the “Population Hoechst High Intensity Objects (%)” value (Fibroblast; [3]) was 0%. The “Population Mitotic Cells (%)” value (Fibroblast; [3]) was 45% and 44%, the “Population Normal (%)” value (Fibroblast; [3]) was 99% and the “Total Cell Count” value (Fibroblast; [3]) was 246 and 309. For the same compound, the “Population Apoptotic (%)” value (Fibroblast; [4]) was 94% and 79%, the “Population Healthy Nuclei (%)” value (Fibroblast; [4]) was 35% and 27% and the “Population Hoechst High Intensity Objects (%)” value (Fibroblast; [4]) was 0%. For the same compound, the “Population Mitotic Cells (%)” value (Fibroblast; [4]) was 5%, the “Population Normal (%)” value (Fibroblast; [4]) was 100% and 99% and the “Total Cell Count” value (Fibroblast; [4]) was 154 and 339. The “Population Apoptotic (%)” value (Fibroblast; [5]) was 73% and 71%, the “Population Healthy Nuclei (%)” value (Fibroblast; [5]) was 61% and 60% and the “Population Hoechst High Intensity Objects (%)” value (Fibroblast; [5]) was 0%. For the same compound, the “Population Mitotic Cells (%)” value (Fibroblast; [5]) was 26%, the “Population Normal (%)” value (Fibroblast; [5]) was 99% and the “Total Cell Count” value (Fibroblast; [5]) was 294 and 351. The “Population Apoptotic (%)” value (Fibroblast; [6]) was 93% and 91%, the “Population Healthy Nuclei (%)” value (Fibroblast; [6]) was 25% and 19% and the “Population Hoechst High Intensity Objects (%)” value (Fibroblast; [6]) was 0%. The “Population Mitotic Cells (%)” value (Fibroblast; [6]) was 6% and 8%, the “Population Normal (%)” value (Fibroblast; [6]) was 99% and the “Total Cell Count” value (Fibroblast; [6]) was 147 and 311.
